Assay results taken from ChEMBL document CHEMBL4219228, “Substituent effect of N-benzylated gramine derivatives that prevent the PP2A inhibition and dissipate the neuronal Ca2+ overload, as a multitarget strategy for the treatment of Alzheimer's disease” (Bioorg Med Chem, 2018).
Calls of active or inactive are those of the source. No cut-off for these calls is given here.

Legend:
[1] = system: Voltage-gated calcium channel; test: Inhibition of KCl-induced cytosolic voltage gated calcium channel opening in human SH-SY5Y cells at 10 uM by Fluo-4 AM dye based fluorescence assay relative to control; type: cell-based
Summary of the method: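 SH-SY5Y cells were loaded with Fluo-4/AM (10 µM) in Krebs-HEPES and preincubated with compound at 10 µM. They were then depolarized with 70 mM K+, and fluorescence (ex 485/em 520 nm) was monitored in real time. ΔF = (Fx−F0)/(Fmax−Fmin), using Triton X-100 for Fmax and MnCl2 for Fmin. Values are % blockade (100−ΔF) against vehicle (DMSO 0.1%), with ≥4 independent experiments in triplicate.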

[2] = biological target: Voltage-gated calcium channel; test: Inhibition of KCl-induced cytosolic voltage gated calcium channel opening in human SH-SY5Y cells by Fluo-4 AM dye based fluorescence assay; type: cell-based
Summary of the method: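 Fluo-4/AM-loaded (10 µM) SH-SY5Y cells in Krebs-HEPES received compound at several concentrations before 70 mM K+ depolarization, with readings at ex 485/em 520 nm. ΔF was normalized to vehicle (DMSO 0.1%) cultures. IC50 is the concentration halving ΔF, from a variable-slope non-linear regression of log concentration vs normalized response. Three experiments in triplicate.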

SH-SY5Y [3] = test: Neuroprotective activity against okadaic acid-induced cell death in human SH-SY5Y cells assessed as cell viability at 0.1 uM preincubated for 24 hrs followed by cotreatment with PPA2 inhibitor okadaic acid measured after 20 hrs by MTT assay (reference value: 50.1 +/- 0.2%); type: functional; details: read-out: Activity
[4] = biological target: Glutamate NMDA receptor (Rattus norvegicus) (UniProt P35439+Q00959+Q00960+Q00961+Q62645+Q8VHN2+Q9R1M7); test: Inhibition of NMDA receptor in rat cortical embryonic neurons assessed as reduction in NMDA-induced cytosolic calcium level at 10 uM by Fluo-4 AM dye based fluorescence assay relative to control
Summary of the method: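 Cortical neurons came from E18 rat embryos (two pregnant rats). They were loaded with Fluo-4/AM (3 µM) in Krebs-HEPES, incubated with compound at 10 µM, then stimulated with NMDA 10 µM, and fluorescence was read at ex 485/em 520 nm. Normalized ΔF is reported as % blockade against vehicle (DMSO 0.1%), with ≥4 independent experiments in triplicate.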

[5] = biological target: T1, Serine/threonine-protein phosphatase 2A 55 kDa regulatory subunit B alpha isoform (Homo sapiens) (UniProt P63151); test: (§1) Reversal of okadaic acid mediated PP2A PR55alpha B regulatory subunit inactivation in human SH-SY5Y cells at 0.1 uM preincubated for 24 hrs followed by cotreatment with PPA2 inhibitor okadaic acid for 18 hrs measured over 30 mins by pNPP based spectrophotometric analysis; type: cell-based
T1 sequence (whole entry): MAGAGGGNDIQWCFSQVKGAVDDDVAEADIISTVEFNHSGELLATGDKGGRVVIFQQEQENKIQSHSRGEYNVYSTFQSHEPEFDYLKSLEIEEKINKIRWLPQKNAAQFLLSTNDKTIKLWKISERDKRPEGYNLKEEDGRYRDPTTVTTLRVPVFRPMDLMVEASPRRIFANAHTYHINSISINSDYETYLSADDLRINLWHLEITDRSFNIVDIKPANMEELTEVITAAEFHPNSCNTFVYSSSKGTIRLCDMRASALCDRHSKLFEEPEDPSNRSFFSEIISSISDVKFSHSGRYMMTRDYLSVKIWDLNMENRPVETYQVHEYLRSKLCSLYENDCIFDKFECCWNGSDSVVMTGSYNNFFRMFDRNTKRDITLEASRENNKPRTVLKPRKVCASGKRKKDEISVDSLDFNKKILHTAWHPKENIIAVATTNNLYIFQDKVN
Summary of the method: (§2)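 SH-SY5Y cells were preincubated with compound for 24 h, then exposed for 18 h to okadaic acid 15 nM plus compound in fresh MEM/F12 with 1% FBS. Phosphatase activity was measured by pNPP dephosphorylation for 30 min at 37 °C, reading p-nitrophenolate at 405 nm. Values were normalized to cells not exposed to OA; at least three independent experiments.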

SH-SY5Y [6] = test: Cytotoxicity against human SH-SY5Y cells assessed as cell viability at 3 uM incubated for 48 hrs by MTT assay
SH-SY5Y [7] = test: Cytotoxicity against human SH-SY5Y cells assessed as cell viability at 10 uM incubated for 48 hrs by MTT assay
[8] = biological target: T1, Serine/threonine-protein phosphatase 2A 55 kDa regulatory subunit B alpha isoform (Homo sapiens); test: as §1, with “cells assessed as residual activity” for “cells”, “analysis relative to control” for “analysis”; type: cell-based; summary of the method: as §2

inhibition (INH) [1]	IC50 [2]	inhibition [4]	Activity [5]	Activity [8]	SMILES	viability at 0.1 µM (SH-SY5Y [3])	Activity (SH-SY5Y [6])	Activity (SH-SY5Y [7])
94%	3.6 µM	32%	Active	–	Cc1ccc(Cn2cc(CN3CCCCC3)c3cc(C)ccc32)cc1	67%	Non-Toxic	–
90%	1.8 µM	24%	–	–	Cc1ccc2c(c1)c(CN1CCCCC1)cn2Cc1ccccc1[N+](=O)[O-]	70%	Non-Toxic	–
90%	3 µM	22%	–	–	Cc1ccc2c(c1)c(CN1CCCCC1)cn2Cc1cccc([N+](=O)[O-])c1	67%	Non-Toxic	–
87%	3.4 µM	42%	Active	–	Cc1ccc2c(c1)c(CN1CCCCC1)cn2Cc1ccccc1	73%	–	–
–	–	41%	–	–	CC12CC3CC(C)(C1)CC(N)(C3)C2	–	–	–
95%	3 µM	52%	Active	–	Cc1ccc2c(c1)c(CN1CCCCC1)cn2Cc1ccc(Cl)cc1	67%	Non-Toxic	Toxic
79%	4.8 µM	34%	Active	93%	Cc1ccc2c(c1)c(CN1CCCCC1)cn2Cc1ccc(F)cc1	67%	Non-Toxic	–
97%	2.2 µM	37%	Active	–	Cc1ccc2c(c1)c(CN1CCCCC1)cn2Cc1cccc(Cl)c1	67%	Non-Toxic	Toxic

SMILES	inhibition (INH) [1]	IC50 [2]	inhibition [4]	Activity [5]	Activity [8]	viability at 0.1 µM (SH-SY5Y [3])	Activity (SH-SY5Y [6])	Activity (SH-SY5Y [7])
COC(=O)C1=C(C)NC(C)=C(C(=O)OC)C1c1ccccc1[N+](=O)[O-] [NIFEDIPINE]	32%	–	–	–	–	–	–	–
